According to ChEMBL document CHEMBL3525985, “Regiospecificity and stereospecificity of human UDP-glucuronosyltransferases in the glucuronidation of estriol, 16-epiestriol, 17-epiestriol, and 13-epiestradiol” (Drug Metab Dispos, 2013):

Experiments:
Assay type in all cases: ADME
[1] = target: T1, UDP-glucuronosyltransferase 1A10 (Homo sapiens, UniProt Q9HAW8); experiment: Drug metabolism assessed as recombinant human C-terminal His-tagged UGT1A10-mediated 16-epiestriol-3-glucuronide formation after 15 to 60 mins by Michaelis-Menten equation analysis in presence of UDPGA; conditions: recombinant enzyme
T1 sequence (Q9HAW8 whole entry): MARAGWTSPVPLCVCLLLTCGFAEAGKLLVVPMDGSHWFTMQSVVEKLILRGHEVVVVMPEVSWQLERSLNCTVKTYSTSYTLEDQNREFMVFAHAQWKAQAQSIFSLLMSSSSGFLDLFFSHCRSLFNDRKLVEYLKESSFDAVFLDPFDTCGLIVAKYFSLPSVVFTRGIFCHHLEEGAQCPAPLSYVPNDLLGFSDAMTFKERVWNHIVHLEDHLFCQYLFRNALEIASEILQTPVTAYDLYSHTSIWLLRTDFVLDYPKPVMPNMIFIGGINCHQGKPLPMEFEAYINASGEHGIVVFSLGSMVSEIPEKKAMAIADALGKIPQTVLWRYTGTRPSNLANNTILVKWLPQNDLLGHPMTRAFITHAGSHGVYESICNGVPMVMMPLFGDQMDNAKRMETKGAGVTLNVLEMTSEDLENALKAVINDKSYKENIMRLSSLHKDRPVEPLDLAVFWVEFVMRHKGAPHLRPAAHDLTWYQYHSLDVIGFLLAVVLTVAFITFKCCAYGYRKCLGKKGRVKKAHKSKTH
Summary of the method: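 For kinetics, the aglycone ranged from 0.2 to 300 μM in DMSO (10% final) with 5 mM UDPGA, 10 mM MgCl₂ and 50 mM phosphate pH 7.4. Enzyme was UGT-enriched insect cell membranes. Incubation was 15–60 min at 37°C, in triplicate, keeping substrate consumption ≤10%. Products were measured by HPLC and fitted to Michaelis-Menten. Rates were normalized to expression level.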

[2] = target: T2, UDP-glucuronosyltransferase 1A1 (Homo sapiens, UniProt P22309); experiment: Drug metabolism assessed as recombinant human C-terminal His-tagged UGT1A1-mediated 16-epiestriol-3-glucuronide formation after 15 to 60 mins by Michaelis-Menten equation analysis in presence of UDPGA; conditions: recombinant enzyme
T2 sequence (P22309 whole entry): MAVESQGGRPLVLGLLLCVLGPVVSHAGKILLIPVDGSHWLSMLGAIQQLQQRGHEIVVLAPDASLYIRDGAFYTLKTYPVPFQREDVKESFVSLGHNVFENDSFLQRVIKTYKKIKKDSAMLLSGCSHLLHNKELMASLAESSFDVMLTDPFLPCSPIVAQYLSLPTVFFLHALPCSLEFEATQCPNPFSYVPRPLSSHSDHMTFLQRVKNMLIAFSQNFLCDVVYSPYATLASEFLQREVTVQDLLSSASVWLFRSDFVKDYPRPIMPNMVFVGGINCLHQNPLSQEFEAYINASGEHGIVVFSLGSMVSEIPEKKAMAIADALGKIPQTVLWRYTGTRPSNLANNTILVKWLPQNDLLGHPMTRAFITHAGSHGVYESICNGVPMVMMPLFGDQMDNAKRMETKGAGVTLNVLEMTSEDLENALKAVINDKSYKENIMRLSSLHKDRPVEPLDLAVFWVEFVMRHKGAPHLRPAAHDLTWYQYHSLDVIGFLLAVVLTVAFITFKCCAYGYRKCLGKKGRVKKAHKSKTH

[3] = target: T3, UDP-glucuronosyltransferase 2B15 (Homo sapiens, UniProt P54855); experiment: Drug metabolism assessed as recombinant human C-terminal […]-mediated 16-epiestriol-3-glucuronide formation after 15 to 60 mins by Michaelis-Menten equation analysis in presence of UDPGA; conditions: recombinant enzyme
T3 sequence (P54855 whole entry): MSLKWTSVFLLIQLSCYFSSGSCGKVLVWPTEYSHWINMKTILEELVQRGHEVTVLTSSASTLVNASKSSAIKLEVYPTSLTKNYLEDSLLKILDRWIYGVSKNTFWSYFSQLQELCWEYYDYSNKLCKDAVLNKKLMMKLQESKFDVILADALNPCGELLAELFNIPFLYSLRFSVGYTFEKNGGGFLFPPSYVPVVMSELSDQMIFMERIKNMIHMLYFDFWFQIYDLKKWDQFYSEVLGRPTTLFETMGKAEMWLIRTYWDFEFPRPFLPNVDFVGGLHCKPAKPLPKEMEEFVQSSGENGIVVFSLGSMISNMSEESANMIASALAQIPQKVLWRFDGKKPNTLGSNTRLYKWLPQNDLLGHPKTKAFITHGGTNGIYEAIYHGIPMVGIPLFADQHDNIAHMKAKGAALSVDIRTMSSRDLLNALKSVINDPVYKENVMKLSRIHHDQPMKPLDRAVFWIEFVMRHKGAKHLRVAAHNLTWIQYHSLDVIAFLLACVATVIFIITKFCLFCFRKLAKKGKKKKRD

[4] = target: T4, UDP-glucuronosyltransferase 2B7 (Homo sapiens, UniProt P16662); experiment: Inhibition of recombinant human C-terminal His-tagged UGT2B7 after 15 to 60 mins by Michaelis-Menten equation analysis in presence of UDPGA
T4 sequence (P16662 whole entry): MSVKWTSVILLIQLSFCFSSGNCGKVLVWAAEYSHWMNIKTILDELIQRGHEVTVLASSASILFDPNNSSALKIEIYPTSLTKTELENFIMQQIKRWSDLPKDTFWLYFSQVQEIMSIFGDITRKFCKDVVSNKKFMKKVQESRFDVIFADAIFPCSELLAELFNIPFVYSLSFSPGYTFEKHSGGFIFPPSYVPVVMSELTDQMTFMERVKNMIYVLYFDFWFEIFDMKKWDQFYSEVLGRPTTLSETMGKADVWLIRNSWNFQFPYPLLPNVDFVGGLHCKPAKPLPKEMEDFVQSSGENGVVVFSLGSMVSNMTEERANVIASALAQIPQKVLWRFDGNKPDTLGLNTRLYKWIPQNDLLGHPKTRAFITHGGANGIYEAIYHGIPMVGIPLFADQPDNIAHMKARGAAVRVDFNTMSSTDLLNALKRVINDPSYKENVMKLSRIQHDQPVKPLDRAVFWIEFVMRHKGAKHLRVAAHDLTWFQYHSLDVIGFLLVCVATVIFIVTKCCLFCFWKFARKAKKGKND
Summary of the method: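 Kinetics with His-tagged UGT-enriched insect-cell membranes (5 or 50 µg): aglycone 0.2–300 µM in 10% DMSO, 5 mM UDPGA, 10 mM MgCl₂, 50 mM phosphate pH 7.4, 15–60 min at 37°C. Substrate consumption kept at or below 10%. Glucuronides quantified by HPLC in triplicate, rates normalized to expression, and data fitted to Michaelis-Menten.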

- Drug metabolism [1]: 3500 pmol/min/mg
- Drug metabolism [2]: 0.5 pmol/min/mg
- Drug metabolism [3]: 0.5 pmol/min/mg
- Ki [4]: 162 µM
Compound: C[C@]12CC[C@@H]3c4ccc(O)cc4CC[C@H]3[C@@H]1C[C@H](O)[C@@H]2O [EPIESTRIOL]
